According to publication PMC6024207 (Chemical Science, 2016):

Key:
bovine SOD1 = assay: Inhibition of bovine SOD1 activity in pH 7.4 buffer; format: biochemical; settings: 1 μM SOD1, 5 μM compound, 60 min, 37 °C, 1% DMSO
Summary of the method: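 Bovine SOD1 (1 μM) was preincubated 60 min at 37 °C with 5 μM test compound in pH 7.4 buffer containing 1% DMSO. Activity was then measured with a SOD1-specific superoxide dismutase assay kit. Control was the same buffer with 1% DMSO. n ≥ 3, each condition in duplicate; results are mean ± SD.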

CcO [1] = assay: CcO activity in treated HeLa cells; format: cell-based, human; settings: HeLa cells treated 24 h with 50 μM, then lysed
Summary of the method: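 HeLa cells were treated 24 h with 50 μM test compound and lysed. Ferrocytochrome c (cytochrome c reduced with dithiothreitol) was added, and the absorbance change at 550 nm was followed, using a reduced–oxidized extinction difference of 21.84. One unit oxidizes […] at pH 7.4, 25 °C. Control was a blank containing 1% DMSO. Results are mean ± SD of at least three experiments in duplicate.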

CcO [2] = assay: CcO activity in lysates of untreated HeLa cells; format: biochemical, human; settings: incubation for 30 min with 50 μM
Summary of the method: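 Untreated HeLa cells were lysed, and lysates were incubated 30 min with 50 μM test compound. CcO activity was then read with a human CcO ELISA kit. Control was a blank containing 1% DMSO. Results are mean ± SD of at least three experiments, each condition in duplicate.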

tyrosinase from potato = assay: Tyrosinase activity; format: biochemical; settings: 50 μM, incubation for 0–20 min
Summary of the method: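 Tyrosinase was isolated and purified from potato. The enzyme extract was preincubated at 30 °C in 0.05 M phosphate buffer pH 6.8 containing 50 μM test compound. L-DOPA was added from a 5 mM solution. DOPAchrome formation was followed at 475 nm over time (ε = 3600), and the initial rate gave activity. Control was a blank with 1% DMSO.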

Row | SMILES | SOD1 activity, % of the control (bovine SOD1) | CcO activity relative to control (CcO [1]) | CcO activity in lysates of untreated cells (CcO [2]) | reduction in tyrosinase activity relative to the control (tyrosinase from potato)
1 | CCN(CC)C(=S)S [DDC, diethyldithiocarbamate] | > 60% |  |  | 
2 | [N-]=[N+]=[N-].[Na+] [NaN3] |  | complete inactivation of CcO | complete inactivation of CcO | 
3 | [SH-].[SH-].[S]=[Mo]=[S] [TM, tetrathiomolybdate] |  | reduced to half of that of the control | partial | complete inactivation of the enzyme
